Data as given in ChEMBL document CHEMBL1212734, “In vitro pharmacodynamics of levofloxacin and other aerosolized antibiotics under multiple conditions relevant to chronic pulmonary infection in cystic fibrosis” (2010).
≈ marks a conversion by molar mass, not a printed value.

Tests used:
Type in all cases: functional
Pseudomonas aeruginosa [1] = assay: Antibacterial activity against Pseudomonas aeruginosa PA876 assessed as time required for reduction of bacterial load to 3 log CFU/ml at 0.6 mg/ml up to 48 hrs by time-kill assay
Outline: (§1)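 Overnight cultures were diluted and grown at 37°C to OD600 ≈0.3, then set at 5 × 10^5–1 × 10^6 CFU/ml in 10 ml CAMHB. Drug was added at 0.2, 0.6 or 2.0 mg/ml, and cultures were shaken at 37°C. Samples taken at 0, 0.5, 1, 2, 4, 8 and 24 h were washed twice in CAMHB, diluted in saline and plated on Mueller-Hinton agar. Plates were incubated up to 48 h before colony counting.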

Staphylococcus aureus = assay: Antibacterial activity against methicillin-resistant Staphylococcus aureus by broth dilution method
Outline: (§2)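 Broth microdilution MIC per CLSI reference method; twofold serial dilutions in cation-adjusted Mueller-Hinton broth. […] Endpoint read by OD600 and confirmed visually.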

Pseudomonas aeruginosa [2] = assay: Antibacterial activity against Pseudomonas aeruginosa PA1022 assessed as time required for reduction of bacterial load to 3 log CFU/ml at 0.6 mg/ml up to 48 hrs by time-kill assay; outline: as §1
Pseudomonas aeruginosa [3] = assay: Antibacterial activity against Pseudomonas aeruginosa PA5020 assessed as time required for reduction of bacterial load to 3 log CFU/ml at 0.6 mg/ml up to 48 hrs by time-kill assay; outline: as §1
Pseudomonas aeruginosa [4] = assay: Antibacterial activity against Pseudomonas aeruginosa PA876 by broth dilution method; outline: as §2
Pseudomonas aeruginosa [5] = assay: Antibacterial activity against Pseudomonas aeruginosa PA1036 assessed as time required for reduction of bacterial load to 3 log CFU/ml at 0.6 mg/ml up to 48 hrs by time-kill assay; outline: as §1
Pseudomonas aeruginosa [6] = assay: Antibacterial activity against Pseudomonas aeruginosa PA5026 assessed as time required for reduction of bacterial load to 3 log CFU/ml at 0.6 mg/ml up to 48 hrs by time-kill assay; outline: as §1
Pseudomonas aeruginosa [7] = assay: Antibacterial activity against Pseudomonas aeruginosa PA5026 assessed as time required for reduction of bacterial load to 3 log CFU/ml at 0.2 mg/ml up to 48 hrs by time-kill assay; outline: as §1
Pseudomonas aeruginosa [8] = assay: Antibacterial activity against Pseudomonas aeruginosa PA880 by broth dilution method; outline: as §2
Pseudomonas aeruginosa [9] = assay: Antibacterial activity against Pseudomonas aeruginosa PA899 assessed as time required for reduction of bacterial load to 3 log CFU/ml at 0.2 mg/ml up to 48 hrs by time-kill assay; outline: as §1
Pseudomonas aeruginosa [10] = assay: Antibacterial activity against Pseudomonas aeruginosa PA861 assessed as time required for reduction of bacterial load to 3 log CFU/ml at 2 mg/ml up to 48 hrs by time-kill assay; outline: as §1
Pseudomonas aeruginosa [11] = assay: Antibacterial activity against Pseudomonas aeruginosa PA861 by broth dilution method; outline: as §2
Pseudomonas aeruginosa [12] = assay: Antibacterial activity against Pseudomonas aeruginosa PA861 assessed as time required for reduction of bacterial load to 3 log CFU/ml at 0.2 mg/ml up to 48 hrs by time-kill assay; outline: as §1
Pseudomonas aeruginosa [13] = assay: Antibacterial activity against Pseudomonas aeruginosa PA5020 by broth dilution method
Pseudomonas aeruginosa [14] = assay: Antibacterial activity against Pseudomonas aeruginosa ATCC 27853 by broth dilution method; outline: as §2
Pseudomonas aeruginosa [15] = assay: Antibacterial activity against Pseudomonas aeruginosa ATCC 27853 assessed as time required for reduction of bacterial load to 3 log CFU/ml at 0.6 mg/ml up to 48 hrs by time-kill assay
Pseudomonas aeruginosa [16] = assay: Antibacterial activity against Pseudomonas aeruginosa PA1022 by broth dilution method
Pseudomonas aeruginosa [17] = assay: Antibacterial activity against Pseudomonas aeruginosa PA881 by broth dilution method; outline: as §2
[18] = tested on: Achromobacter xylosoxidans; assay: Antibacterial activity against Alcaligenes xylosoxidans by broth dilution method
Pseudomonas aeruginosa [19] = assay: Antibacterial activity against Pseudomonas aeruginosa PA1054 by broth dilution method; outline: as §2
Pseudomonas aeruginosa [20] = assay: Antibacterial activity against Pseudomonas aeruginosa PA5043 by broth dilution method; outline: as §2
Pseudomonas aeruginosa [21] = assay: Antibacterial activity against Pseudomonas aeruginosa PA1042 by broth dilution method; outline: as §2
Pseudomonas aeruginosa [22] = assay: Antibacterial activity against Pseudomonas aeruginosa PA1042 assessed as time required for reduction of bacterial load to 3 log CFU/ml at 2 mg/ml up to 48 hrs by time-kill assay; outline: as §1
Pseudomonas aeruginosa [23] = assay: Antibacterial activity against Pseudomonas aeruginosa PA881 assessed as time required for reduction of bacterial load to 3 log CFU/ml at 2 mg/ml up to 48 hrs by time-kill assay; outline: as §1
Pseudomonas aeruginosa [24] = assay: Antibacterial activity against Pseudomonas aeruginosa ATCC 27853 assessed as time required for reduction of bacterial load to 3 log CFU/ml at 0.2 mg/ml up to 48 hrs by time-kill assay
Pseudomonas aeruginosa [25] = assay: Antibacterial activity against Pseudomonas aeruginosa PA1042 assessed as time required for reduction of bacterial load to 3 log CFU/ml at 0.2 mg/ml up to 48 hrs by time-kill assay; outline: as §1
Pseudomonas aeruginosa [26] = assay: Antibacterial activity against Pseudomonas aeruginosa PA1054 assessed as time required for reduction of bacterial load to 3 log CFU/ml at 2 mg/ml up to 48 hrs by time-kill assay; outline: as §1
Pseudomonas aeruginosa [27] = assay: Antibacterial activity against Pseudomonas aeruginosa PA899 assessed as time required for reduction of bacterial load to 3 log CFU/ml at 2 mg/ml up to 48 hrs by time-kill assay; outline: as §1
Pseudomonas aeruginosa [28] = assay: Antibacterial activity against Pseudomonas aeruginosa PA899 by broth dilution method; outline: as §2
Burkholderia cepacia = assay: Antibacterial activity against Burkholderia cepacia clinical isolates by broth dilution method
Pseudomonas aeruginosa [29] = assay: Antibacterial activity against Pseudomonas aeruginosa PAM1032 overexpressing multidrug efflux pump MexAB-OprM by broth dilution method

C[C@H]1[C@H](NC(=O)/C(=N\OC(C)(C)C(=O)O)c2csc(N)n2)C(=O)N1S(=O)(=O)O [AZTREONAM]
Time (Pseudomonas aeruginosa [1]): >24 h | MIC50 (Staphylococcus aureus): > 512 µg/mL | MIC90 (Staphylococcus aureus): > 512 µg/mL | Time (Pseudomonas aeruginosa [2]): >24 h | Time (Pseudomonas aeruginosa [3]): >24 h | MIC90 (Pseudomonas aeruginosa [4]): > 128 µg/mL | Time (Pseudomonas aeruginosa [5]): 24 h | Time (Pseudomonas aeruginosa [6]): >24 h | Time (Pseudomonas aeruginosa [7]): >24 h | MIC (Pseudomonas aeruginosa [8]): 0.5 µg/mL (≈ 1.15 µM) | Time (Pseudomonas aeruginosa [9]): >24 h | Time (Pseudomonas aeruginosa [10]): 24 h | MIC (Pseudomonas aeruginosa [11]): 128 µg/mL (≈ 294 µM) | Time (Pseudomonas aeruginosa [12]): >24 h | MIC (Pseudomonas aeruginosa [13]): 64 µg/mL (≈ 147 µM) | MIC (Pseudomonas aeruginosa [14]): 4 µg/mL (≈ 9.19 µM) | Time (Pseudomonas aeruginosa [15]): 24 h | MIC (Pseudomonas aeruginosa [16]): 16 µg/mL (≈ 36.7 µM) | MIC50 (Pseudomonas aeruginosa [17]): 2 µg/mL (≈ 4.59 µM) | MIC50 [18]: 64 µg/mL (≈ 147 µM) | MIC90 [18]: > 128 µg/mL | MIC (Pseudomonas aeruginosa [19]): 8 µg/mL (≈ 18.4 µM) | MIC (Pseudomonas aeruginosa [20]): 1 µg/mL (≈ 2.3 µM) | MIC (Pseudomonas aeruginosa [21]): 0.5 µg/mL (≈ 1.15 µM) | Time (Pseudomonas aeruginosa [22]): 2 h | Time (Pseudomonas aeruginosa [23]): 8 h | Time (Pseudomonas aeruginosa [24]): 24 h | Time (Pseudomonas aeruginosa [25]): 8 h | Time (Pseudomonas aeruginosa [26]): 24 h | Time (Pseudomonas aeruginosa [27]): 24 h | MIC (Pseudomonas aeruginosa [28]): 8 µg/mL (≈ 18.4 µM)

C[C@H]1COc2c(N3CCN(C)CC3)c(F)cc3c(=O)c(C(=O)O)cn1c23.C[C@H]1COc2c(N3CCN(C)CC3)c(F)cc3c(=O)c(C(=O)O)cn1c23.O [LEVOFLOXACIN]
Time (Pseudomonas aeruginosa [1]): <=0.5 hr | MIC50 (Staphylococcus aureus): 4 µg/mL | MIC90 (Staphylococcus aureus): 32 µg/mL | Time (Pseudomonas aeruginosa [2]): <=0.5 hr | Time (Pseudomonas aeruginosa [3]): 4 h | MIC90 (Pseudomonas aeruginosa [4]): 8 µg/mL | Time (Pseudomonas aeruginosa [5]): <=0.5 hr | Time (Pseudomonas aeruginosa [6]): <=0.5 hr | Time (Pseudomonas aeruginosa [7]): <=0.5 hr | Time (Pseudomonas aeruginosa [9]): <=0.5 hr | Time (Pseudomonas aeruginosa [10]): <=0.5 hr | MIC (Pseudomonas aeruginosa [11]): 32 µg/mL | Time (Pseudomonas aeruginosa [12]): <=0.5 hr | MIC50 (Burkholderia cepacia): 4 µg/mL | MIC90 (Burkholderia cepacia): 32 µg/mL | MIC (Pseudomonas aeruginosa [13]): 16 µg/mL | Time (Pseudomonas aeruginosa [15]): <=0.5 hr | MIC50 (Pseudomonas aeruginosa [17]): 4 µg/mL | MIC50 [18]: 4 µg/mL | MIC90 [18]: 16 µg/mL | MIC (Pseudomonas aeruginosa [19]): 0.5 µg/mL | Time (Pseudomonas aeruginosa [22]): <=0.5 hr | Time (Pseudomonas aeruginosa [23]): <=0.5 hr | Time (Pseudomonas aeruginosa [24]): <=0.5 hr | Time (Pseudomonas aeruginosa [25]): <=0.5 hr | Time (Pseudomonas aeruginosa [26]): <=0.5 hr | Time (Pseudomonas aeruginosa [27]): <=0.5 hr | MIC (Pseudomonas aeruginosa [28]): 0.5 µg/mL

NC[C@H]1O[C@H](O[C@H]2[C@H](O)[C@@H](O[C@H]3O[C@H](CO)[C@@H](O)[C@H](N)[C@H]3O)[C@H](N)C[C@@H]2N)[C@H](N)C[C@@H]1O [TOBRAMYCIN]
Time (Pseudomonas aeruginosa [1]): 4 h | MIC50 (Staphylococcus aureus): 128 µg/mL (≈ 274 µM) | MIC90 (Staphylococcus aureus): > 128 µg/mL | Time (Pseudomonas aeruginosa [2]): 4 h | Time (Pseudomonas aeruginosa [3]): 2 h | MIC90 (Pseudomonas aeruginosa [4]): 32 µg/mL (≈ 68.4 µM) | Time (Pseudomonas aeruginosa [5]): <=0.5 hr | Time (Pseudomonas aeruginosa [6]): 1 h | Time (Pseudomonas aeruginosa [7]): 2 h | MIC (Pseudomonas aeruginosa [29]): 0.25 µg/mL (≈ 0.535 µM) | MIC (Pseudomonas aeruginosa [8]): 1 µg/mL (≈ 2.14 µM) | Time (Pseudomonas aeruginosa [9]): <=0.5 hr | Time (Pseudomonas aeruginosa [10]): 4 h | MIC (Pseudomonas aeruginosa [11]): 16 µg/mL (≈ 34.2 µM) | Time (Pseudomonas aeruginosa [12]): 8 h | MIC50 (Burkholderia cepacia): > 32 µg/mL | MIC90 (Burkholderia cepacia): > 32 µg/mL | MIC (Pseudomonas aeruginosa [13]): 8 µg/mL (≈ 17.1 µM) | MIC (Pseudomonas aeruginosa [14]): 0.25 µg/mL (≈ 0.535 µM) | Time (Pseudomonas aeruginosa [15]): <=0.5 hr | MIC (Pseudomonas aeruginosa [16]): > 32 µg/mL | MIC50 (Pseudomonas aeruginosa [17]): 2 µg/mL (≈ 4.28 µM) | MIC50 [18]: > 32 µg/mL | MIC90 [18]: > 32 µg/mL | MIC (Pseudomonas aeruginosa [19]): 0.25 µg/mL (≈ 0.535 µM) | MIC (Pseudomonas aeruginosa [20]): 8 µg/mL (≈ 17.1 µM) | MIC (Pseudomonas aeruginosa [21]): 0.5 µg/mL (≈ 1.07 µM) | Time (Pseudomonas aeruginosa [22]): <=0.5 hr | Time (Pseudomonas aeruginosa [23]): <=0.5 hr | Time (Pseudomonas aeruginosa [24]): <=0.5 hr | Time (Pseudomonas aeruginosa [25]): 1 h | Time (Pseudomonas aeruginosa [26]): <=0.5 hr | Time (Pseudomonas aeruginosa [27]): <=0.5 hr | MIC (Pseudomonas aeruginosa [28]): 0.25 µg/mL (≈ 0.535 µM)
